STAT1 act = increases IFN-gamma driven STAT1 reporter signal; NIH 3T3 STAT1-luciferase reporter, luminescence; 100% = IFN-gamma alone, no compound; activation (% of control), % at 5.5 µM; 200,000 compounds, 2.6% hits; AID 932;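 active = activation above the screen-wide mean activation plus 3 SD, cut at about 130% in these data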;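 note: raw ratio to IFN-gamma control signal so 100% means no change and 0% no light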
APP 5'UTR act = APP 5'UTR luciferase reporter activation | SH-SY5Y APP 5'UTR luciferase reporter, luminescence; zero percent = DMSO vehicle wells | activation, % at 2 µM | 190,000 compounds, 1% hits | AID 1276;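 active = activation above a set limit, based on mean plus 3 SD of controls, cut at about 140% in these data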
NF-kB neuron act = raises NF-kB expression in human neuronal cells. fold change at 12.5 µM. NF-kB reporter expression; active compounds read high. AID 1239. 190,000 compounds, 1.6% hits; in the data active = fold change above about 3.3
FLuc inh counter = Photinus pyralis luciferase inhibition counter-screen; 200,000 compounds, 1.5% hits; ATPLite firefly luciferase biochemical luminescence, 10 min; inhibition, % at 10 µM;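 active = inhibition above about 50% when tested at 10 µM, limit read from the data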
Target sequence (P08659 whole entry, looked up): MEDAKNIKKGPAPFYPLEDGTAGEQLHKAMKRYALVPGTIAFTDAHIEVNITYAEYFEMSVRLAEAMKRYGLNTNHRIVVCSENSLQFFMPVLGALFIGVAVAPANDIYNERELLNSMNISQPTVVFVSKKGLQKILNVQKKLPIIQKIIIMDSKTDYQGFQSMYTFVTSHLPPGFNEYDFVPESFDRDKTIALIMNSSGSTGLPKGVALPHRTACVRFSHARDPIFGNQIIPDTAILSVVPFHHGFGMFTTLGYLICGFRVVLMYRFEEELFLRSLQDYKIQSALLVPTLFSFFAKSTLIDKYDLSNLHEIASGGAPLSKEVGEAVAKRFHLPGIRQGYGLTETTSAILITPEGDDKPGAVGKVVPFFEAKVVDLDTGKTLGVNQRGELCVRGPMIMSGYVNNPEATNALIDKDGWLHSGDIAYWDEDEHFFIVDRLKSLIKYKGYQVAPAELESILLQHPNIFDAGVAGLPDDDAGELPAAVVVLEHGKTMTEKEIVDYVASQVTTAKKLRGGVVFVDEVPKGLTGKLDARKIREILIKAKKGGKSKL
Pf gametocyte = kills late stage P. falciparum gametocytes. inhibition, % at 10.9 µM. 150,000 compounds, 0.065% hits. P. falciparum stage V gametocytes, ATP luminescence, 24 h;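 active = inhibition above the mean plus 3 SD of compounds within the control limits, set per campaign, cut at about 38% in these data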;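 note: 0% = DMSO wells and 100% = medium only without gametocytes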
FLuc stim CS = firefly luciferase counter-screen for stimulation assays. P08659. ATPlite luciferase biochemical, luminescence, 10 min; 0 = ATP-free wells, 1 = DMSO control. activation factor at 10 µM. 200,000 tested, under 10 active. AID 1027;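 active = luciferase activation factor, scaled between plate controls, of at least 2 with compound at 10 µM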
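System: luciferase plus luciferin reagent, cell-free; medium: PBS as buffer for the ATP substrate; dosing: test compounds dosed from 2 mM stocks in 100% DMSO; timing: 10 min post-reagent at room temperature; measured by: luminescence measurement of luciferase light output; evaluation: luciferase activation, seen as luminescence increase over controls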
* marks the source's active call; other numbers are inactive results. A selection: hits, their analogues and other compounds. The true share with any hit is near 3.5%.

What do the screens show for `Nc1nc(SCC(=O)c2cc3ccccc3o2)n[nH]1`?
STAT1 act: 97.8; APP 5'UTR act: 22.7; NF-kB neuron act: 0.94; FLuc inh counter: 2.7; Pf gametocyte: 1.4; FLuc stim CS: 1

Results for S=c1[nH]nc(-c2cc(-c3ccccc3)n[nH]2)n1/N=C/c1cccc(Cl)c1 ?
Pf gametocyte: -11.4

What do the screens show for `Cc1cc(/C=C(\C#N)C(=O)NC2CC2)c(C)[nH]1`?
STAT1 act: 145.3*; APP 5'UTR act: 39.5; NF-kB neuron act: 2.34; FLuc inh counter: 41.7; Pf gametocyte: -8.3; FLuc stim CS: 0.6

Results for CSc1nc2sc(-c3ccccc3)cc2c(=O)n1N ?
STAT1 act: 138.1*; APP 5'UTR act: 2.0; NF-kB neuron act: 1.99; FLuc inh counter: 34.3; FLuc stim CS: 0.7

How did O=Cc1c(Sc2ccccc2)nc2ccccn2c1=O do in these assays?
STAT1 act: 95.0; APP 5'UTR act: -5.5; NF-kB neuron act: 4.21*; FLuc inh counter: -8.1; Pf gametocyte: 2.0; FLuc stim CS: 1.1

What do the screens show for `N#C/C(=C(/O)Cc1ccccc1)P(=O)(c1ccccc1)c1ccccc1`?
Pf gametocyte: 16.4

Results for Cc1ccc2ccc(C(Nc3cccc(C(F)(F)F)c3)c3cccnc3)c(O)c2n1 (centres undefined) ?
STAT1 act: 99.3; APP 5'UTR act: 3.8; NF-kB neuron act: 1.19; FLuc inh counter: -8.9; Pf gametocyte: 39.0*; FLuc stim CS: 1.1

Results for COc1ccc(Cl)cc1C(=O)CSc1nnnn1C1CCCCC1 ?
STAT1 act: 93.3; APP 5'UTR act: 0.1; NF-kB neuron act: 1.53; FLuc inh counter: -4.7; Pf gametocyte: 42.9*; FLuc stim CS: 1

What do the screens show for `CC1(C)CC(=O)C(C=Nc2ccc3c(c2)OCO3)=C(O)C1`?
STAT1 act: 131.8*; APP 5'UTR act: 19.6; NF-kB neuron act: 1.61; FLuc inh counter: 13.2; FLuc stim CS: 0.9

How did Cc1ccccc1C(=O)Nc1cccc(NC(=O)Cn2cnc3c(=O)n(C)c(=O)n(C)c32)c1 do in these assays?
STAT1 act: 95.6; APP 5'UTR act: -13.4; NF-kB neuron act: 5.42*; FLuc inh counter: -0.2; FLuc stim CS: 1

Results for COc1ccc(C(=S)Nc2ccc(C)cc2)cc1 ?
STAT1 act: 132.8*; APP 5'UTR act: 105.5; NF-kB neuron act: 2.64; FLuc inh counter: 26.6; Pf gametocyte: 15.6; FLuc stim CS: 0.7

How did Oc1ccccc1N=Cc1sc2ccccc2c1Cl do in these assays?
STAT1 act: 89.7; APP 5'UTR act: 7.3; NF-kB neuron act: 2.56; FLuc inh counter: 6.7; Pf gametocyte: -6.0; FLuc stim CS: 0.9

Results for C/C(O)=c1/c(=O)nc2cccc3c2=c1c1ccccc1c3=O ?
Pf gametocyte: 4.8

What do the screens show for `CN(C)S(=O)(=O)c1cccc(C(=O)NCCc2ccccc2)c1`?
STAT1 act: 134.1*; APP 5'UTR act: 156.1*; NF-kB neuron act: 2.53; FLuc inh counter: 27.6; Pf gametocyte: -44.8; FLuc stim CS: 0.7

What do the screens show for `Cc1ccc(C(=O)/C=C/c2cn(CN3CCN(C)CC3)c3ccccc23)cc1`?
STAT1 act: 122.5; APP 5'UTR act: 76.4; NF-kB neuron act: 7.28*; FLuc inh counter: 20.2; FLuc stim CS: 0.8

How did COc1cc(C(Nc2ccccn2)c2ccc3ccc(C)nc3c2O)cc(OC)c1O (centres undefined) do in these assays?
STAT1 act: 93.7; APP 5'UTR act: -17.8; NF-kB neuron act: 5.97*; FLuc inh counter: -4.7; FLuc stim CS: 1

What do the screens show for `O=C(c1cc(C(=O)N2CCOCC2)c2nc3ccccc3n2c1)c1cc(Cl)cc(Cl)c1O`?
Pf gametocyte: -19.7

What do the screens show for `CCn1cc(/C=N/O)c(C)n1`?
STAT1 act: 98.4; APP 5'UTR act: -17.1; NF-kB neuron act: 1.18; FLuc inh counter: -0.5; FLuc stim CS: 1

What do the screens show for `Cc1cc(/C=N/NC(=O)c2ccccc2F)c(C)n1-c1ccccc1`?
STAT1 act: 131.2*; APP 5'UTR act: 96.1; NF-kB neuron act: 3.09; FLuc inh counter: 75.1*; Pf gametocyte: -6.1; FLuc stim CS: 0.2

Results for COc1cc(C2Oc3ccccc3C=C2[N+](=O)[O-])cc(OC)c1OC (centres undefined) ?
Pf gametocyte: -11.2

What do the screens show for `Cc1oc(=O)c(NC(=O)c2ccccc2)cc1C(=O)c1ccccc1`?
STAT1 act: 111.2; APP 5'UTR act: 55.4; NF-kB neuron act: 2.44; FLuc inh counter: 5.5; Pf gametocyte: 6.9; FLuc stim CS: 0.9

What do the screens show for `COc1ccc(C2(C)NC(=O)N(CC(=O)Nc3ccc(-c4nc5ccc(C)cc5s4)cc3)C2=O)cc1` (centres undefined)?
STAT1 act: 143.8*; APP 5'UTR act: 171.0*; FLuc inh counter: 35.2; FLuc stim CS: 0.6

What do the screens show for `COc1cc(C(=O)N(C)CC2CCN(CCc3cccc(C(F)(F)F)c3)CC2)ccc1C`?
Pf gametocyte: 8.0

What do the screens show for `CC1=NC(=O)C(N=Nc2cccc(C(=O)O)c2)N1c1ccccc1` (centres undefined)?
STAT1 act: 73.5; APP 5'UTR act: 86.6; NF-kB neuron act: 9.47*; FLuc inh counter: 54.0*; FLuc stim CS: 0.5

How did Nc1nc(SCC(=O)Nc2ccccc2Sc2ccccc2)n[nH]1 do in these assays?
STAT1 act: 102.4; APP 5'UTR act: -13.5; NF-kB neuron act: 0.84; FLuc inh counter: -5.2; FLuc stim CS: 1.1

Results for Cc1ccc(O)c(NC(=O)C2CCCCC2)c1 ?
Pf gametocyte: 16.6

How did NNC(=O)c1ccc2ccccc2n1 do in these assays?
STAT1 act: 97.5; APP 5'UTR act: 24.3; NF-kB neuron act: 1.21; FLuc inh counter: -5.2; Pf gametocyte: -13.3; FLuc stim CS: 1.1

How did O=C(N/C(=C\c1ccc(Cl)cc1)C(=O)N1CCOCC1)c1ccc([N+](=O)[O-])cc1 do in these assays?
STAT1 act: 105.4; APP 5'UTR act: -2.7; NF-kB neuron act: 1.29; FLuc inh counter: 2.5; Pf gametocyte: -29.6; FLuc stim CS: 1

Results for CCOC(=O)Nc1nnc(-c2cccc(OC)c2)s1 ?
STAT1 act: 106.0; APP 5'UTR act: -9.0; NF-kB neuron act: 1.31; FLuc inh counter: 5.9; FLuc stim CS: 0.9

How did CCCOc1ccc(-c2nnc(-c3ccncc3)o2)cc1 do in these assays?
STAT1 act: 126.0; APP 5'UTR act: 124.0; NF-kB neuron act: 3.7*; FLuc inh counter: 7.3; Pf gametocyte: -3.1; FLuc stim CS: 0.9

Results for Cc1cc(/C=N/NC(=O)c2ccncc2)c(C)n1-c1cccc(C(F)(F)F)c1 ?
Pf gametocyte: 18.3

Results for CCN1CCCc2cc(CN(CCN3CCOCC3)C(=S)Nc3cccc(Cl)c3)ccc21 ?
STAT1 act: 98.3; APP 5'UTR act: 7.0; NF-kB neuron act: 8.13*; FLuc inh counter: -7.2; Pf gametocyte: -2.1; FLuc stim CS: 1.1
